Screening data: PubChem, several laboratories
Shown are actives, neighbours in structure and some others; about 6.4% of the full set was active somewhere.
Lung fibro prol: antiproliferative effect on LL 47 fibroblasts – human, LL 47 cells, CellTiter-Glo luminescence, primary screen; 85,000 compounds, 1.1% hits; LL 47 human lung fibroblast viability, ATP luminescence; active compounds read low; AID 719, 2007; viability, % at 10 µM;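 active means viability at or below 50% in the single dose screen; inactive means viability above 50%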;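 further: compound exposure lasted 72 h before the ATP readout; 100% = median luminescence of untreated cell-only wells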
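Benchmarks: Cell-only wells, no compound | Test system: LL 47 human lung fibroblasts, passage 12 or lower | Input: 1,150 cells/well | Measured by: CellTiter-Glo luminescence measuring cellular ATP | Medium: IMEM, 15% FBS supplement | Schedule: Overnight attachment after seeding, then 72 h compound exposure at 37 °C | Doses: Compound addition at 0.1% DMSO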
HUVEC prolif 384: inhibitors of HUVEC proliferation, primary screen, cell-based, 384-well; CellTiter-Glo luminescence, 72 h; active compounds read low; viability, % at 10 µM (by protocol); 86,000 compounds, 1.1% hits; AID 648, 2007;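 active means viability at or below 30%; inactive means viability above 30%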;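 further: 100% = median luminescence of DMSO-only cell control wells on each plate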
H69AR inhibit: proliferation blockers of H69AR lung cancer cells, primary screen, cell-based, human, 86K library. H69AR lung tumor viability, ATP luminescence, 72 h; active compounds read low. viability, % at 10 µM. 85,000 compounds, 6% hits. AID 598, 2007;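 active means viability at or below 40%; inactive means viability above 40%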;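 further: multidrug resistant small cell line overexpressing MRP-1 efflux transporter; 100% = mean luminescence of untreated control wells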
Jurkat tox 60K: cytotoxicity toward Jurkat T cells, primary screen, cytotoxicity control, cell-based, Jurkat E6.1, 60K MLSMR library. Jurkat E6.1 viability, ATP luminescence, 48 h. inhibition, % at 4 µM. 56,000 compounds, 1.2% hits;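 active means inhibition above the mean inhibition of all tested compounds plus 3 SD, cut at about 28% in these data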
tolC growth inh: growth inhibitors of E. coli tolC mutant, primary screen, strain BW25113 ΔtolC::kan, 384-well; OD615; growth inhibition, % at 10 µM (by protocol); 65,000 compounds, 2.2% hits; AID 573, 2007;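 active means growth inhibition at or above a cutoff equal to the mean over every tested compound plus 3 SD, cut at about 60% in these data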;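 further: growth measured after 20 h incubation at 37 °C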
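Doses: one dose of 10 µM final / Material: E. coli BW25113 ΔtolC::kan, tolC deletion mutant strain / Buffer or medium: LB with kanamycin 50 µg/mL / Evaluation: percent growth inhibition / Detection: optical density read at 615 nm / Incubation: 37 °C, 20 h exposure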
E coli WT exp: growth inhibitors of wild-type E. coli, primary screen, strain BW25113, expanded library, OD600; OD600 absorbance; growth inhibition, % at 100 µM; 98,000 compounds, 0.15% hits; AID 710, 2007;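 active means growth inhibition above about 50% at one test dose, limit read from the data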;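 further: growth measured after 20 h incubation at 37 °C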
The depositor's hits bear a star; / = not tested or not shown.

SMILES	Lung fibro prol	HUVEC prolif 384	H69AR inhibit	Jurkat tox 60K	tolC growth inh	E coli WT exp
O=C(NC12CC3CC(CC(C3)C1)C2)C12CC3CC(C1)CC(n1cnc(Cl)n1)(C3)C2	/	/	/	/	/	-9.0
COc1ccc(S(=O)(=O)Nc2cc(Cl)ccc2OC)cc1	51.6	38.8	19.3*	76.1*	9.7	-6.0
CCc1ccc(-c2nc(CN3CCC(C(=O)N4CCN(c5ccccc5)CC4)CC3)c(C)o2)cc1	73.7	3.5*	1.2*	15.3	26.4	15.0
Cc1ccc(Nc2nc(CSc3nnc(-c4cccs4)o3)cs2)cc1	/	/	/	1.5	43.1	-7.0
Cc1nn2c(NCCCN3CCOCC3)c3c(nc2c1-c1ccccc1)CCC3	91.4	91.6	47.2	3.7	6.9	-13.0
O=C(N/N=C/C=C/c1ccccc1)c1n[nH]c2c1CCC2	/	/	/	/	/	-18.0
COc1ccccc1C(=O)Nc1cc2ccccc2oc1=O	99.6	80.2	31.9*	/	/	-3.0
COc1cccc(Oc2cn[nH]c2-c2ccc(OC)cc2O)c1	94.1	50.9	8.1*	10.4	97.2*	20.0
Cc1nnsc1C(=O)NC1CCCCC1	/	/	/	/	/	-1.0
COc1ccc(Cc2ccc(OC)c(N)c2)cc1N	95.1	81.9	29.5*	/	/	7.0
CCOc1ccc(N(CC(=O)NC2CCCCC2)C(=O)CSc2nnc(COc3ccccc3)o2)cc1	97.2	76.2	35.8*	/	/	/
COc1ccc(-c2cc3ccccc3oc2=O)cc1NC(=O)c1ccc([N+](=O)[O-])o1	/	/	/	/	/	-4.0
Cc1ccc(-c2cc(C(=O)N3CCN(c4ncccn4)CC3)c3ccccc3n2)cc1	/	70.8	11.4*	14.3	11.4	-14.0
COc1ccccc1C1C2C(=O)N(c3ccccc3)C(=O)C2ON1c1ccccc1 (configuration not stated)	103.2	90.5	87.9	11.8	-14.6	-2.0
O=Cc1ccc(Sc2nnc(-c3ccccc3)o2)c([N+](=O)[O-])c1	78.7	2.4*	2.0*	/	/	3.0
CCCCC(CC)Cn1c2nc3ccccc3nc2c2c(=N)oc(C)nc21 (configuration not stated)	75.0	2.5*	90.4	/	0.9	-3.0
Cc1cc(NC(=O)c2ccc3nc(-c4ccccc4)c(-c4ccccc4)nc3c2)no1	17.6*	48.7	16.2*	0.2	-6.8	-8.0
c1cncc(-c2nc(NCC3COc4ccccc4O3)c3ccccc3n2)c1 (configuration not stated)	87.0	57.1	15.8*	/	/	-4.0
CN1CCc2nc(NC(=O)c3cccc(OC(F)F)c3)sc2C1	102.5	85.7	85.1	/	/	2.0
CC(C)(C)OC(=O)N1CCOCCOCCN(C(=O)OC(C)(C)C)CCOCC1	103.4	99.9	94.9	1.2	-2.3	3.0
COc1ccc(CN(Cc2cccnc2)C(=S)NCCc2ccccc2)cc1OC	/	/	/	/	/	-7.0
Cc1cc[n+](-c2nc([O-])n(-c3ccccc3)c2C=O)cc1	104.6	105.0	106.8	/	/	/
O=C(COc1ccccc1)Nc1ccccc1N1CCCCC1	81.4	83.0	71.0	1.0	91.8*	6.0
CCOC(=O)Cc1cc(=O)n2[nH]c(C)c(-c3ccc(Cl)cc3)c2n1	68.8	45.6	16.0*	/	/	7.0
O=C(Nc1cccc(C(F)(F)F)c1)C12CC3CC(CC(C3)C1)C2	98.2	88.2	79.0	/	/	/
SMILES	Lung fibro prol	HUVEC prolif 384	H69AR inhibit	Jurkat tox 60K	tolC growth inh	E coli WT exp
CCOC(=O)c1cc(CC)sc1NC(=O)c1cc(OC)c(OC)c(OC)c1	90.7	99.0	91.4	/	/	-8.0
CC1Cc2ccccc2N1C(=O)CN1C(=O)C(=O)N(Cc2ccccc2)C1=O (configuration not stated)	/	/	/	/	/	-8.0
CC1=C(C)CS(=O)N(c2ccc(S(N)(=O)=O)cc2)C1 (configuration not stated)	69.0	95.0	12.4*	/	-14.6	4.0
COc1ccc2c(c1)c(=O)oc1cc(OCC(=O)N3CCC(C)CC3)ccc12	97.3	64.2	78.9	/	1.2	-1.0
CN(C)CCN1C(=O)C(=O)/C(=C(/O)c2ccc(OCc3ccccc3)cc2)C1c1ccncc1 (configuration not stated)	109.2	89.4	86.0	7.1	-7.5	-1.0
COc1cc(OC)cc(C(=O)Nc2cc(NC(=O)c3ccco3)ccc2OC)c1	93.8	83.5	36.7*	/	6.4	1.0
CCCNC(=O)c1ccccc1NC(=O)CN(c1ccccc1OCC)S(C)(=O)=O	109.3	91.3	80.2	3.0	3.1	5.0
O=C(Nc1cc(N2CCOCC2)ncn1)NC1(C(F)(F)F)Oc2ccccc2O1	89.0	68.4	27.0*	/	/	/
CN1C(=O)CC(C(=O)O)SC1=Nc1ccc(F)cc1 (configuration not stated)	103.6	94.4	95.0	/	/	/
CC(C)Nc1ncnc2c1cnn2-c1ccccc1	100.3	81.5	75.8	-5.3	-17.2	10.0
O=C(Nc1nc(-c2cc(Cl)sc2Cl)cs1)c1cccs1	97.0	69.5	78.8	3.4	100.0*	-12.0
O=C(NCC1CCCO1)c1c(O)c2cccc3c2n(c1=O)CCC3 (configuration not stated)	/	/	/	-2.0	2.1	2.0
COc1ccc(NS(=O)(=O)c2ccc(NS(=O)(=O)c3ccc(SC)cc3)cc2)c(OC)c1	101.1	85.0	55.1	/	/	-2.0
N=C1C(c2nc3ccccc3s2)=C(O)CN1Cc1ccccc1	52.4	46.3	17.1*	/	/	/
O=C(Nc1ccc(Cl)cc1C(=O)Nc1ccncc1)c1ccco1	69.6	72.7	35.8*	8.1	16.1	5.0
Cc1ccc2nc(-c3cccc(N)c3)[nH]c2c1	75.2	73.1	48.8	/	/	/
CCCCNC(=O)CS(=O)Cc1nc(-c2ccc(C)cc2)oc1C (configuration not stated)	96.0	96.7	95.8	-16.3	-5.6	-4.0
COc1ccc(OC)c(NC(=O)Nc2nnc(N3CCC(C)CC3)s2)c1	104.4	122.7	77.7	-13.6	-2.9	/
CCOC(=O)c1ccc(Cl)c(NC(=O)c2ccc(-c3ccccc3)cc2)c1	/	/	/	/	/	-13.0
CCC(=O)Nc1ccc(-c2nc(-c3ccccc3)n(CC(=O)N3CCCCC3)n2)cc1	95.7	85.5	79.0	-2.2	-11.6	-7.0
CCCCC(=O)NC(c1cccc([N+](=O)[O-])c1)c1c(OC(C)=O)ccc2ccccc12 (configuration not stated)	89.0	79.6	4.6*	/	/	/
C=CCNc1nc2c(c(=O)n(C)c(=O)n2C)n1CC	99.7	98.8	96.8	4.0	-4.0	-2.0
O=C(CC1Sc2ncnn2C1=O)Nc1ccccc1 (configuration not stated)	98.8	94.9	94.2	/	/	3.0
O=[N+]([O-])c1ccc(Cl)cc1Sc1nc2ccccc2o1	94.6	41.2	24.8*	/	/	/
c1ccc(COn2nnc3ccccc32)c(COn2nnc3ccccc32)c1	90.8	76.1	88.4	3.3	38.1	-13.0
CCOC(=O)Cn1c(=O)c(-c2ccccc2NCc2ccccc2)nc2ccccc21	73.9	56.7	27.6*	/	/	/
Fc1ccc(-c2ccnc(=S)[nH]2)cc1	/	/	/	/	/	3.0
